Assay results published in ChEMBL document CHEMBL3526049 (Drug Metab Dispos, 2012).

Key:
[1] = Volume of distribution at steady state in MRP2 knockout Sprague-Dawley rat at 1 mg/kg, iv by LC-MS/MS analysis; format: ADME, organism-based; set-up: dose 1 mg/kg, route intravenous; settings: in vivo, read-out: Vdss
How it was run: (§1)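 Male Sprague-Dawley rats (knockout or wild type matched for age and weight), femoral artery and vein cannulated, at least 2 days recovery. Crossover design: IV bolus 1 mg/kg on day 0 (saline with 0.2 M equivalents HCl), oral gavage 10 mg/kg on day 3 (water with 0.2 M equivalents HCl). Arterial plasma sampled to 24 h (Mdr1a oral arm to 4 h). Analysed by LC-MS/MS and noncompartmental analysis.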

[2] = Oral bioavailability in MDR1A knockout Sprague-Dawley rat at 10 mg/kg by LC-MS/MS analysis; format: ADME, organism-based; settings: in vivo; how it was run: as §1
Rattus norvegicus [3] = experiment: Toxicity in MDR1A knockout Sprague-Dawley rat assessed as lethargic behavior at 1 mg/kg, iv; format: organism-based; set-up: dose 1 mg/kg, route intravenous; settings: in vivo
Rattus norvegicus [4] = experiment: Toxicity in MDR1A knockout Sprague-Dawley rat assessed as hypoactive behavior at 10 mg/kg, po after 1 to 2 hrs; format: organism-based; set-up: dose 10 mg/kg, route oral; settings: in vivo
How it was run: (§2)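 Independent veterinary staff recorded clinical central signs. After oral dosing, animals were observed 1–2 h post-dose and again at 4 h, when sampling stopped and the animals were discontinued.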

Rattus norvegicus [5] = experiment: Toxicity in MDR1A knockout Sprague-Dawley rat assessed as eye protrusion at 10 mg/kg, po after 1 to 2 hrs; format: organism-based; set-up: dose 10 mg/kg, route oral; settings: in vivo; how it was run: as §2
Rattus norvegicus [6] = experiment: Toxicity in MDR1A knockout Sprague-Dawley rat assessed as lacrimation at 10 mg/kg, po after 1 to 2 hrs; format: organism-based; set-up: dose 10 mg/kg, route oral; settings: in vivo; how it was run: as §2
Rattus norvegicus [7] = experiment: Toxicity in MDR1A knockout Sprague-Dawley rat assessed as shallow breathing at 10 mg/kg, po after 1 to 2 hrs; format: organism-based; set-up: dose 10 mg/kg, route oral; settings: in vivo; how it was run: as §2
Rattus norvegicus [8] = experiment: Toxicity in MDR1A knockout Sprague-Dawley rat assessed as mortality at 10 mg/kg, po after 4 hrs; format: organism-based; set-up: dose 10 mg/kg, route oral; settings: in vivo; how it was run: as §2
Rattus norvegicus [9] = experiment: Toxicity in MDR1A knockout Sprague-Dawley rat assessed as stupor at 10 mg/kg, po after 4 hrs; format: organism-based; set-up: dose 10 mg/kg, route oral; settings: in vivo; how it was run: as §2
[10] = Volume of distribution at steady state in MDR1A knockout Sprague-Dawley rat at 1 mg/kg, iv by LC-MS/MS analysis; format: ADME, organism-based; set-up: dose 1 mg/kg, route intravenous; settings: in vivo, read-out: Vdss; how it was run: as §1
[11] = Volume of distribution at steady state in wild-type Sprague-Dawley rat at 1 mg/kg, iv by LC-MS/MS analysis; format: ADME, organism-based; set-up: dose 1 mg/kg, route intravenous; settings: in vivo, read-out: Vdss; how it was run: as §1
[12] = Volume of distribution at steady state in BCRP knockout Sprague-Dawley rat at 1 mg/kg, iv by LC-MS/MS analysis; format: ADME, organism-based; set-up: dose 1 mg/kg, route intravenous; settings: in vivo, read-out: Vdss; how it was run: as §1
[13] = AUC (infinity) in wild-type Sprague-Dawley rat at 1 mg/kg, iv by LC-MS/MS analysis; format: ADME, organism-based; set-up: time infinity, dose 1 mg/kg, route intravenous; settings: plasma
[14] = AUC (infinity) in MDR1A knockout Sprague-Dawley rat at 1 mg/kg, iv by LC-MS/MS analysis; format: ADME, organism-based; set-up: time infinity, dose 1 mg/kg, route intravenous; settings: plasma
[15] = AUC (infinity) in BCRP knockout Sprague-Dawley rat at 1 mg/kg, iv by LC-MS/MS analysis; format: ADME, organism-based; set-up: time infinity, dose 1 mg/kg, route intravenous; settings: plasma
[16] = AUC (infinity) in MRP2 knockout Sprague-Dawley rat at 1 mg/kg, iv by LC-MS/MS analysis; format: ADME, organism-based, Plasma; set-up: time infinity, dose 1 mg/kg, route intravenous; settings: Sprague-Dawley, plasma
[17] = Half life in wild-type Sprague-Dawley rat at 1 mg/kg, iv by LC-MS/MS analysis; format: ADME, organism-based; set-up: dose 1 mg/kg, route intravenous; settings: in vivo; how it was run: as §1
[18] = Half life in MDR1A knockout Sprague-Dawley rat at 1 mg/kg, iv by LC-MS/MS analysis; format: ADME, organism-based; set-up: dose 1 mg/kg, route intravenous; settings: in vivo; how it was run: as §1
[19] = Half life in BCRP knockout Sprague-Dawley rat at 1 mg/kg, iv by LC-MS/MS analysis; format: ADME, organism-based; set-up: dose 1 mg/kg, route intravenous; settings: in vivo; how it was run: as §1
[20] = Half life in MRP2 knockout Sprague-Dawley rat at 1 mg/kg, iv by LC-MS/MS analysis; format: ADME, organism-based; set-up: dose 1 mg/kg, route intravenous; settings: in vivo
How it was run: as §1, with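 “HCl).” for “HCl). Arterial plasma sampled to 24 h (Mdr1a oral arm to 4 h).”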

[21] = Cmax in wild-type Sprague-Dawley rat at 10 mg/kg, po by LC-MS/MS analysis; format: ADME, organism-based; set-up: dose 10 mg/kg, route oral; settings: in vivo; how it was run: as §1
[22] = Cmax in MDR1A knockout Sprague-Dawley rat at 10 mg/kg, po by LC-MS/MS analysis; format: ADME, organism-based; set-up: dose 10 mg/kg, route oral; settings: in vivo; how it was run: as §1
[23] = Cmax in BCRP knockout Sprague-Dawley rat at 10 mg/kg, po by LC-MS/MS analysis; format: ADME, organism-based; set-up: dose 10 mg/kg, route oral; settings: in vivo; how it was run: as §1
[24] = Cmax in MRP2 knockout Sprague-Dawley rat at 10 mg/kg, po by LC-MS/MS analysis; format: ADME, organism-based; set-up: dose 10 mg/kg, route oral; settings: in vivo; how it was run: as §1
[25] = Tmax in wild-type Sprague-Dawley rat at 10 mg/kg, po by LC-MS/MS analysis; format: ADME, organism-based; set-up: dose 10 mg/kg, route oral; settings: in vivo; how it was run: as §1
[26] = Tmax in MDR1A knockout Sprague-Dawley rat at 10 mg/kg, po by LC-MS/MS analysis; format: ADME, organism-based; set-up: dose 10 mg/kg, route oral; settings: in vivo; how it was run: as §1
[27] = Tmax in BCRP knockout Sprague-Dawley rat at 10 mg/kg, po by LC-MS/MS analysis; format: ADME, organism-based; set-up: dose 10 mg/kg, route oral; settings: in vivo; how it was run: as §1
[28] = Tmax in MRP2 knockout Sprague-Dawley rat at 10 mg/kg, po by LC-MS/MS analysis; format: ADME, organism-based; set-up: dose 10 mg/kg, route oral; settings: in vivo; how it was run: as §1
[29] = Half life in wild-type Sprague-Dawley rat at 10 mg/kg, po by LC-MS/MS analysis; format: ADME, organism-based; set-up: dose 10 mg/kg, route oral; settings: in vivo; how it was run: as §1
[30] = Half life in BCRP knockout Sprague-Dawley rat at 10 mg/kg, po by LC-MS/MS analysis; format: ADME, organism-based; set-up: dose 10 mg/kg, route oral; settings: in vivo; how it was run: as §1
[31] = Half life in MRP2 knockout Sprague-Dawley rat at 10 mg/kg, po by LC-MS/MS analysis; format: ADME, organism-based; set-up: dose 10 mg/kg, route oral; settings: in vivo; how it was run: as §1
[32] = Oral bioavailability in wild-type Sprague-Dawley rat at 10 mg/kg by LC-MS/MS analysis; format: ADME, organism-based; settings: in vivo; how it was run: as §1
[33] = Oral bioavailability in BCRP knockout Sprague-Dawley rat at 10 mg/kg by LC-MS/MS analysis; format: ADME, organism-based; settings: in vivo; how it was run: as §1
[34] = Oral bioavailability in MRP2 knockout Sprague-Dawley rat at 10 mg/kg by LC-MS/MS analysis; format: ADME, organism-based; settings: in vivo; how it was run: as §1
in vivo [35] = settings: Sprague-Dawley, rat, po, 10 mg/kg
in vivo [36] = settings: Sprague-Dawley, rat, po, 10 mg/kg; remark: listed apart in the source
in vivo [37] = settings: Sprague-Dawley, rat, plasma, po, 10 mg/kg
in vivo [38] = settings: Sprague-Dawley, rat, plasma, po, 10 mg/kg; remark: listed apart in the source
in vivo [39] = settings: Sprague-Dawley, rat, plasma, po, 10 mg/kg; remark: listed apart in the source

SMILES: CN(C)C(=O)C(CCN1CCC(O)(c2ccc(Cl)cc2)CC1)(c1ccccc1)c1ccccc1 [LOPERAMIDE]
- Vd [1]: 21.2 L/kg
- bioavailability [2]: 34%
- Activity (Rattus norvegicus [3]): Toxic
- Activity (Rattus norvegicus [4]): Toxic
- Activity (Rattus norvegicus [5]): Toxic
- Activity (Rattus norvegicus [6]): Toxic
- Activity (Rattus norvegicus [7]): Toxic
- Activity (Rattus norvegicus [8]): Toxic
- Activity (Rattus norvegicus [9]): Toxic
- Vd [10]: 7.9 L/kg
- Vd [11]: 9 L/kg
- Vd [12]: 11.5 L/kg
- AUC(0-inf) [13]: 131 ng·h/mL
- AUC(0-inf) [14]: 243 ng·h/mL
- AUC(0-inf) [15]: 161 ng·h/mL
- AUC(0-inf) [16]: 122 ng·h/mL
- half-life [17]: 60 min
- half-life [18]: 90 min
- half-life [19]: 90 min
- half-life [20]: 66 min
- Cmax [21]: 90 ng/mL
- Cmax [22]: 226 ng/mL
- Cmax [23]: 69 ng/mL
- Cmax [24]: 60 ng/mL
- Tmax [25]: 18 min
- Tmax [26]: 48 min
- Tmax [27]: 42 min
- Tmax [28]: 24 min
- half-life [29]: 780 min
- half-life [30]: 900 min
- half-life [31]: 780 min
- bioavailability [32]: 16%
- bioavailability [33]: 40%
- bioavailability [34]: 60%
- AUC(0-t) at 4 h (in vivo [35]): 651 ng·h/mL
- AUC(0-t) at 4 h (in vivo [36]): 184 ng·h/mL
- AUC(0-inf) (in vivo [37]): 806 ng·h/mL
- AUC(0-inf) (in vivo [38]): 980 ng·h/mL
- AUC(0-inf) (in vivo [39]): 1020 ng·h/mL
